Experiments:
[1] = Metabolic stability in human liver microsome assessed as maximum bioavailability; assay type: ADME; conditions: liver microsomes, read-out: Max Achievable Bioavailability
[2] = target: T1, Corticotropin-releasing factor receptor 1 (Homo sapiens, UniProt P34998); assay: Antagonist activity at human recombinant CRF1 receptor; assay type: functional
T1 sequence (P34998 whole entry): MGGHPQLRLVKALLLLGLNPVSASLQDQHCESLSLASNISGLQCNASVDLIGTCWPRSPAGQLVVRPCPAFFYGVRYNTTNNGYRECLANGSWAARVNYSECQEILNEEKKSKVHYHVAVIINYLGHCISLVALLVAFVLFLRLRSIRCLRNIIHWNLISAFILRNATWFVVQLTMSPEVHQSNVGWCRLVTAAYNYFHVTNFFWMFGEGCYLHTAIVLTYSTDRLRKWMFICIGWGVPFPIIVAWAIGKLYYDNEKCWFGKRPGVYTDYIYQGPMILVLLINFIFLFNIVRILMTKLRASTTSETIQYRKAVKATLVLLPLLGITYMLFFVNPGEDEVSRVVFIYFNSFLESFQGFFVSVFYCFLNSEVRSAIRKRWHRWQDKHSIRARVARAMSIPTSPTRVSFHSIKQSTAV

Rattus norvegicus = assay: AUC (0 to 24 hrs) in rat at 10 mg/kg, po; assay type: ADME, organism-based, Plasma; design: time < 24 hr, dose 10 mg/kg, route oral; conditions: in vivo
Procedure, shortened: (§1)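 Rats were given a single oral dose of 10 mg/kg and followed for 24 h. Plasma exposure was expressed as AUC0–24 and oral bioavailability was determined. Brain and plasma levels were measured 1 h post-dose to give the brain/plasma ratio.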

[3] = Ratio of drug uptake in brain to plasma in rat at 10 mg/kg, po; assay type: ADME, organism-based; design: dose 10 mg/kg, route oral; conditions: brain and plasma, read-out: BPR; procedure, shortened: as §1
[4] = Volume of distribution in rat at 5 mg/kg, iv after 72 hrs; assay type: ADME, organism-based; design: dose 5 mg/kg, route intravenous; conditions: in vivo
Procedure, shortened: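 Rats received a single intravenous dose of 5 mg/kg in a 72 h pharmacokinetic study. Clearance and volume of distribution at steady state (Vdss) were derived.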

SMILES	Fh [1]	Ki [2]	further results
COc1ccc(-c2c(C)nn3c(NC(C)Cc4noc(C)n4)cc(C)nc23)c(C)c1 (stereo not given)	26%	79.4 nM	–
CCC(Nc1cc(C)nc2c(-c3ccc(OC)cc3OC)c(C)nn12)c1nc(C)no1 (stereo not given)	–	50.1 nM	–
COc1ccc(-c2c(C)nn3c(NCc4nc(C)no4)cc(C)nc23)c(C)c1	–	63.1 nM	–
COc1ccc(-c2c(C)nn3c(NC(C)Cc4nc(C)no4)cc(C)nc23)c(C)c1 (stereo not given)	32%	31.6 nM	–
CCC(Nc1cc(C)nc2c(-c3ccc(OC)cc3C)c(C)nn12)c1nnc(C)o1 (stereo not given)	64%	100 nM	–
CC[C@H](Nc1cc(C)nc2c(-c3ccc(OC)cc3C)c(C)nn12)c1nc(C)no1 [VERUCERFONT]	–	–	AUC (Rattus norvegicus): 3130 ng·h/mL; Kp [3]: 1.6; Vd [4]: 7.5 L/kg

More lines, main results first:

Fh [1]	Ki [2]	SMILES	further results
17%	–	CCCN(CCC)c1cc(C)nc2c(-c3cnc(N(C)C)cc3C)c(C)nn12	–
–	251 nM	COc1ccc(-c2c(C)nn3c(NC(C)Cc4nnc(C)o4)cc(C)nc23)c(C)c1 (stereo not given)	–
17%	5.01 nM	CCN(Cc1nc(C)no1)c1cc(C)nc2c(-c3ccc(OC)cc3C)c(C)nn12	–

— ChEMBL document CHEMBL1287801, “Discovery of NBI-77860/GSK561679, a potent corticotropin-releasing factor (CRF1) receptor antagonist with improved pharmacokinetic properties” (Bioorg Med Chem Lett, 2010)
